In ChEMBL document CHEMBL1143386, “Prodrugs of perzinfotel with improved oral bioavailability” (J Med Chem, 2009):

Columns and labels:
Rattus norvegicus [1] = species on record: Rattus norvegicus; test: Half life in Sprague-Dawley rat plasma assessed as formation of perzinfotel; type: ADME
Outline: (§1)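 Dissolved at 0.05 mg/mL in rat plasma and incubated at 37 °C for 0–24 h. Samples quenched with acetonitrile and centrifuged; supernatant diluted and run on HPLC. Parent and conversion products quantified by peak area at 304 nm, corrected by internal standard, and confirmed by LC/MS. Kinetics fitted to a two-step first-order model.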

[2] = Half life in pH 8.5 buffer assessed as formation of perzinfotel; type: physicochemical
Outline: (§2)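 Compound at a final 0.01 mg/mL in 9:1 pH 8.5 buffer or simulated intestinal fluid:acetonitrile, 37 °C. HPLC injections every 4 h over 24 h, with peak area at 304 nm corrected by internal standard and identities confirmed by LC/MS. Conversion kinetics fitted to a two-step first-order model to give rate constants, half-lives and Tmax of the hemiester.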

[3] = Half life in simulated intestinal fluid assessed as formation of perzinfotel; type: physicochemical; conditions: simulated gi fluid; outline: as §2
Rattus norvegicus [4] = species on record: Rattus norvegicus; test: Tmax in Sprague-Dawley rat plasma assessed as formation of benzoic acid [2-(8,9-dioxo-2,6-diaza-bicyclo[5.2.0]non-1(7)-en-2-yl)-ethyl]-hydroxy-phosphinoyloxymethyl ester; type: ADME; conditions: in vitro; outline: as §1
Glutamate NMDA receptor = test: Displacement of [3H]CGP-39653 from rat brain NMDA receptor
Outline: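 Competitive displacement of [3H]CGP-39653 at the NMDA recognition site, using rat whole-brain membranes.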

[5] = Tmax in pH 8.5 buffer assessed as formation of benzoic acid [2-(8,9-dioxo-2,6-diaza-bicyclo[5.2.0]non-1(7)-en-2-yl)-ethyl]-hydroxy-phosphinoyloxymethyl ester; type: physicochemical; outline: as §2
[6] = Tmax in simulated intestinal fluid assessed as formation of benzoic acid [2-(8,9-dioxo-2,6-diaza-bicyclo[5.2.0]non-1(7)-en-2-yl)-ethyl]-hydroxy-phosphinoyloxymethyl ester; type: physicochemical; conditions: simulated gi fluid; outline: as §2

Compound: O=C(OCOP(=O)(O)CCN1CCCNc2c1c(=O)c2=O)c1ccccc1
- t1/2 (Rattus norvegicus [1]): 0.87 h
- t1/2 [2]: > 24 h
- t1/2 [3]: > 24 h
- Tmax (Rattus norvegicus [4]): 0.19 h
- IC50 (Glutamate NMDA receptor): 17 µM
- Tmax [5]: 9.14 h
- Tmax [6]: 14.48 h
